Calls of active or inactive are those of the source.
Legend:
[1] = tested on: MCF7; experiment: Cytotoxicity against human MCF7 cells after 72 hrs by XTT assay; assay type: functional; conditions: for GI50: MCF7, 72 h
In short: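 MCF-7 breast cancer cells exposed to a range of compound concentrations, and growth read by XTT anti-proliferation assay. GI50 is defined as the concentration giving 50% growth inhibition, taken from dose–response plots.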

[2] = molecular target: DNA (cytosine-5)-methyltransferase 1 (Homo sapiens) (UniProt P26358); experiment: Inhibition of recombinant DNMT1 (unknown origin) after 90 mins by fluorescence assay
Chain of DNA (cytosine-5)-methyltransferase 1 (Homo sapiens) (P26358 whole entry): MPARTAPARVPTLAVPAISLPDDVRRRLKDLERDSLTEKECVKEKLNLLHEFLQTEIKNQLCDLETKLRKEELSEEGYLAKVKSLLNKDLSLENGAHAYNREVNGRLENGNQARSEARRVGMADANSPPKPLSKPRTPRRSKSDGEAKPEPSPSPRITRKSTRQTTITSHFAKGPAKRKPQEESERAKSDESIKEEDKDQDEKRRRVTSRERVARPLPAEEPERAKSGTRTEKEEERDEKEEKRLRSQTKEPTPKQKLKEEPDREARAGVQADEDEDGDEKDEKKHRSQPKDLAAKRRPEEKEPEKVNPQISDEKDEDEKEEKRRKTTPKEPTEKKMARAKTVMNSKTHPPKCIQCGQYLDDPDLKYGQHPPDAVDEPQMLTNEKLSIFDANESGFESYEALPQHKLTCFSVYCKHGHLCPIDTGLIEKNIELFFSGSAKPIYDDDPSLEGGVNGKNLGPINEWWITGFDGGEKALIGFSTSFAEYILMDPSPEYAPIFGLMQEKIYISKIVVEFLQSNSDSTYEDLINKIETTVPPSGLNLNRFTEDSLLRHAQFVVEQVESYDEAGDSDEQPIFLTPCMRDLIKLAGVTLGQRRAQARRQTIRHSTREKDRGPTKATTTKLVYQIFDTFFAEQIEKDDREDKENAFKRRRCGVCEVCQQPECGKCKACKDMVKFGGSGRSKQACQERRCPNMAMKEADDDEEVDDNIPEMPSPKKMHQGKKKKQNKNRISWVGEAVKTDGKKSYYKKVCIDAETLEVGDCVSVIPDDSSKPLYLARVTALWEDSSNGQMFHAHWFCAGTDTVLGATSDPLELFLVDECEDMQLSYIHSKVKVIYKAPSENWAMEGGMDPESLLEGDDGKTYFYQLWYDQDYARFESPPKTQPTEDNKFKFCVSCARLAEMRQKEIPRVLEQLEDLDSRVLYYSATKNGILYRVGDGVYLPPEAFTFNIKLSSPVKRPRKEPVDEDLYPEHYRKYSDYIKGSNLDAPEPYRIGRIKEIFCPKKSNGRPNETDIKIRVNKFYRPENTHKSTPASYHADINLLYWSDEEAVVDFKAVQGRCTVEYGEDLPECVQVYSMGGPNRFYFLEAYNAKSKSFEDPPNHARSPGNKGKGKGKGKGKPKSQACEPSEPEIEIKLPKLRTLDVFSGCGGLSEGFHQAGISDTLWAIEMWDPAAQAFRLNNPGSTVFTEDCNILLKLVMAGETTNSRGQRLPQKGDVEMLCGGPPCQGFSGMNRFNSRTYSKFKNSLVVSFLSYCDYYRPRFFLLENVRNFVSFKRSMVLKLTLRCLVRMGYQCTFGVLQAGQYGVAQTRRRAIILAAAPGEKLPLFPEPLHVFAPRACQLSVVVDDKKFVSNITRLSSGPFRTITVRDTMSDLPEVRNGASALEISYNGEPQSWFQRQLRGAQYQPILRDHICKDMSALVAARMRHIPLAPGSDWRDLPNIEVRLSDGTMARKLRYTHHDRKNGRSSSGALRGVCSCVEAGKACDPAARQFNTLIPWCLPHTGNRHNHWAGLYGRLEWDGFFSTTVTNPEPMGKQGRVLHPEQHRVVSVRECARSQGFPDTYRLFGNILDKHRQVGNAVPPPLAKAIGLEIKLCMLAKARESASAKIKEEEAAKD

[3] = Drug uptake in nucleus of human MCF7 cells at 5 uM preincubated for 30 hrs post RG108, 1149 and (S)-Methyl 2-(2,5-dioxo-2,5-dihydro-1H-pyrrol-1-yl)-3-(4-(5-phenyl-2H-tetrazol-2-yl)phenyl)propanoate treatment followed by clicked with TER-PEG-N3 measured after 2 hrs by Hoechst 33342 staining-based immunofluorescence assay; assay type: ADME, cell-based; conditions: mcf7, 2 h, in the assay text read “30 min” for “30 hrs”
In short: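 MCF-7 cells incubated with 5 µM alkyne probe for 30 min in the incubator, fixed with 3.7% formaldehyde, permeabilised with 0.1% Triton X-100 and clicked with TER-PEG-N3. Anti-DNMT1 immunofluorescence and Hoechst nuclear staining followed. Localisation was read by fluorescence microscopy, with DMSO-only cells as control.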

[4] = tested on: MCF7; experiment: Induction of apoptosis in human MCF7 cells assessed as apoptotic cells at 10 uM after 6 hrs by FITC-Annexin V/propidium iodide staining-based FACS analysis relative to control; assay type: functional
In short: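 Live MCF-7 cells treated with inhibitors at 10 µM, then stained with FITC Annexin V (apoptosis) and propidium iodide (cell death). Signals were quantified by flow cytometry against DMSO-treated cells.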

[5] = molecular target: DNA (cytosine-5)-methyltransferase 1 (Homo sapiens) (UniProt P26358); experiment: Binding affinity to DNMT1 in human MCF7 cells at 10 uM preincubated for 1 hr post RG108, 1149 and (S)-Methyl 2-(2,5-dioxo-2,5-dihydro-1H-pyrrol-1-yl)-3-(4-(5-phenyl-2H-tetrazol-2-yl)phenyl)propanoate treatment followed by clicked with TER-Biotin-N3 for 2 hrs and pull down by Western blot analysis; assay type: cell-based
In short: (§1)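 Freshly prepared MCF-7 lysate (100 µg) labelled with 10 µM alkyne probe for 1 h at room temperature, then CuAAC click for 2 h. TER-PEG-N3 was used for in-gel fluorescence scanning, and TER-Biotin-N3 for pull-down followed by western blot against DNMT1. DMSO-treated cells served as the negative control.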

[6] = molecular target: DNA (cytosine-5)-methyltransferase 1 (Homo sapiens) (UniProt P26358); experiment: Binding affinity to DNMT1 in human MCF7 cells at 10 uM preincubated for 1 hr post RG108, 1149 and (S)-Methyl 2-(2,5-dioxo-2,5-dihydro-1H-pyrrol-1-yl)-3-(4-(5-phenyl-2H-tetrazol-2-yl)phenyl)propanoate treatment followed by CuAAC click chemistry application measured after 2 hrs by gel fluorescence scanning assay; assay type: cell-based; in short: as §1
[7] = molecular target: DNA (cytosine-5)-methyltransferase 1 (Homo sapiens) (UniProt P26358); experiment: Competitive inhibition of DNMT1 in (S)-Methyl 2-(2,5-dioxo-2,5-dihydro-1H-pyrrol-1-yl)-3-(5-(prop-2-yn-1-yloxy)-1H-indol-3-yl)propanoate labeled human MCF7 cells at 50 to 500 uM preincubated for 1 hr followed by cell labeling for 1 hr and clicked with TER-biotin-N3 for 2 hrs and pull down by Western blot analysis; assay type: cell-based
In short: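 Mammalian cells pretreated with competitor at 50, 100 or 500 µM. Their lysates were then labelled with 10 µM alkyne probe for 1 h at room temperature and clicked for 2 h with TER-Biotin-N3. DNMT1 (~183 kDa) was detected by pull-down and western blot, with DMSO as the negative control.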

[8] = molecular target: DNA (cytosine-5)-methyltransferase 1 (Homo sapiens) (UniProt P26358); experiment: Competitive inhibition of DNMT1 in (S)-Methyl 2-(2,5-dioxo-2,5-dihydro-1H-pyrrol-1-yl)-3-(5-(prop-2-yn-1-yloxy)-1H-indol-3-yl)propanoate labeled human MCF7 cells at 100 uM preincubated for 1 hr followed by cell labeling for 30 mins and clicked with TER-PEG-N3 measured after 2 hrs by Hoechst 33342 staining-based immunofluorescence assay
In short: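 Live MCF-7 cells pretreated with competitor at 100 µM for 1 h, then given 5 µM alkyne probe for 30 min in the incubator. Cells were fixed (3.7% formaldehyde), permeabilised (0.1% Triton X-100), clicked with TER-PEG-N3, immunostained with anti-DNMT1 and Hoechst-stained. Imaging was by fluorescence microscopy in four channels (bright-field, probe, IF, nuclear).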

[9] = tested on: MCF7; experiment: Induction of apoptosis in human MCF7 cells assessed as dead cells at 10 uM after 6 hrs by FITC-Annexin V/propidium iodide staining-based FACS analysis relative to control; assay type: functional
In short: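 Live MCF-7 cells treated with compound at 10 µM, then stained with FITC-Annexin V (apoptotic cells) and propidium iodide (dead cells). Signals quantified by flow cytometry and read from histograms.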

SMILES	inhibition [2]	growth inhibition (GI) [1]	GI50 [1] [nM]	Drug uptake [3]	Activity [4]	Activity [5]	Activity [6]	inhibition [7]	inhibition [8]	Activity [9]
COC(=O)[C@H](Cc1ccc(-n2nnc(-c3cc(F)cc(F)c3)n2)cc1)N1C(=O)C=CC1=O	Active	Dose-dependent effect	1100							
COC(=O)[C@H](Cc1ccc(-n2nnc(-c3ccc(OC(F)F)cc3)n2)cc1)N1C(=O)C=CC1=O	Active	Dose-dependent effect	730							
COC(=O)[C@H](Cc1ccc(-n2nnc(-c3ccc(F)cc3)n2)cc1)N1C(=O)C=CC1=O	Active	Dose-dependent effect	1160							
COC(=O)[C@H](Cc1ccc(-n2nnc(-c3cccc4ccccc34)n2)cc1)N1C(=O)C=CC1=O	Active	Dose-dependent effect	480							
C#CCOc1ccc2[nH]cc(C[C@@H](C(=O)OC)N3C(=O)C=CC3=O)c2c1		Dose-dependent effect	290	Active	61%	Active	inactive			
O=C(O)[C@H](Cc1c[nH]c2ccccc12)N1C(=O)c2ccccc2C1=O	Active		128000		Active			Active	Active	Active
COC(=O)[C@H](Cc1ccc(-n2nnc(-c3ccc(C(C)C)cc3)n2)cc1)N1C(=O)C=CC1=O	Active	Dose-dependent effect	380							
COC(=O)[C@H](Cc1ccc(-n2nnc(-c3ccncc3)n2)cc1)N1C(=O)C=CC1=O	Active	Dose-dependent effect	1860							
COC(=O)[C@H](Cc1ccc(-n2nnc(-c3ccc(OC)cc3)n2)cc1)N1C(=O)C=CC1=O	Active	Dose-dependent effect	870							
COC(=O)[C@H](Cc1ccc(-n2nnc(-c3ccccc3)n2)cc1)N1C(=O)C=CC1=O	Active	Dose-dependent effect	300		Active			Active	Active	Active

Second part, led by results:

inhibition [2]	SMILES	growth inhibition (GI) [1]	GI50 [1] [nM]	Drug uptake [3]	Activity [4]	Activity [5]	Activity [6]	inhibition [7]	inhibition [8]	Activity [9]
Active	CCCCCCOc1ccc(-c2nnn(-c3ccc(C[C@@H](C(=O)OC)N4C(=O)C=CC4=O)cc3)n2)cc1	Dose-dependent effect	6150							
Active	COC(=O)[C@H](Cc1ccc(-n2nnc(-c3ccc(C(F)(F)F)cc3)n2)cc1)N1C(=O)C=CC1=O	Dose-dependent effect	1770							
Active	COC(=O)[C@H](Cc1ccc(-n2nnc(-c3ccc(N(C)C)cc3)n2)cc1)N1C(=O)C=CC1=O	Dose-dependent effect	1080							
Active	O=C(O)[C@H](Cc1c[nH]c2ccccc12)N1C(=O)C=CC1=O		7310					Active	Active	
Active	COC(=O)[C@H](Cc1ccc(-n2nnc(-c3cc(C)cc(C)c3)n2)cc1)N1C(=O)C=CC1=O	Dose-dependent effect	780							
